Measured values reported in ChEMBL document CHEMBL1151458, “Comparative analysis of the bactericidal activities of amphibian peptide analogues against multidrug-resistant nosocomial bacterial strains” (2008).
Calls of active or inactive are those of the source. The calls are words filed in the database; no cut-off is given here.

Columns and labels:
Pseudomonas aeruginosa [1] = assay: Bactericidal activity against Pseudomonas aeruginosa isolate 2 with AMP-CFZ-CIP-CTX-CXM-GEN-LVX-IPM-MEM-SXT-TET resistance phenotype assessed as concentration required for >= 3 log10 CFU/ml reduction in viable bacteria in sodium phosphate buffer at pH 7.4 after 1.5 hrs by liquid microdilution assay; type: functional
Procedure, shortened: (§1)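 Clinical multidrug-resistant isolates grown to mid-log in tryptone soy broth and stored frozen. Exponential cells resuspended in 10 mM sodium phosphate buffer, pH 7.4, at 1 × 10^7 CFU/ml; 10 μl incubated with graded peptide concentrations in 100 μl at 37°C for 1.5 h. Plated on tryptone soy agar, CFU read after 24 h at 37°C. Peptide stocks in 20% ethanol.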

Pseudomonas aeruginosa [2] = assay: Bactericidal activity against Pseudomonas aeruginosa isolate 3 with AMP-CFZ-CTX-CIP-GEN-IPM-LVX-SXT-TET-TOB resistance phenotype assessed as concentration required for >= 3 log10 CFU/ml reduction in viable bacteria in sodium phosphate buffer at pH 7.4 after 1.5 hrs by liquid microdilution assay; type: functional; procedure, shortened: as §1
Enterococcus faecium [3] = assay: Bactericidal activity against Enterococcus faecium isolate 3 with AMP-CIP-CTX-ERY-GEN-LVX-SXT-TEC-VAN resistance phenotype assessed as concentration required for >= 3 log10 CFU/ml reduction in viable bacteria in 20% heat-inactivated human serum after 1.5 hrs by liquid microdilution assay; type: functional
Procedure, shortened: (§2)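 The buffer microdilution kill assay (1 × 10^7 CFU/ml mid-log cells, 10 μl in 100 μl, 37°C, 1.5 h, CFU on tryptone soy agar after 24 h) with serum added to 20% or 40% final. Serum was pooled from five healthy donors, clotted at room temperature, spun at 300 × g and heat-inactivated at 56°C for 30 min.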

Staphylococcus aureus [4] = assay: Bactericidal activity against Staphylococcus aureus isolate 1 with AMC-AMP-CIP-ERY-GEN-OXA-RIF resistance phenotype assessed as concentration required for >= 3 log10 CFU/ml reduction in viable bacteria in 20% heat-inactivated human serum after 1.5 hrs by liquid microdilution assay; type: functional; procedure, shortened: as §2
[5] = system: Stenotrophomonas maltophilia; assay: Bactericidal activity against Stenotrophomonas maltophilia isolate 2 with AMK-CIP-CTX-IPM-MEM-SAM-TZP resistance phenotype assessed as concentration required for >= 3 log10 CFU/ml reduction in viable bacteria in 20% heat-inactivated human serum after 1.5 hrs by liquid microdilution assay; type: functional; procedure, shortened: as §2
Acinetobacter baumannii [6] = assay: Bactericidal activity against Acinetobacter baumannii isolate 3 with AMP-AMC-CFZ-CIP-IPM-SXT-TET-TOB resistance phenotype assessed as concentration required for >= 3 log10 CFU/ml reduction in viable bacteria in 20% heat-inactivated human serum after 1.5 hrs by liquid microdilution assay; type: functional; procedure, shortened: as §2
Pseudomonas aeruginosa [7] = assay: Bactericidal activity against Pseudomonas aeruginosa isolate 1 with AMP-CFZ-CIP-CTX-CXM-GEN-LVX-SXT-TET resistance phenotype assessed as concentration required for >= 3 log10 CFU/ml reduction in viable bacteria in 20% heat-inactivated human serum after 1.5 hrs by liquid microdilution assay; type: functional; procedure, shortened: as §2
Staphylococcus aureus [8] = assay: Antimicrobial activity against Staphylococcus aureus isolate 1 with AMC-AMP-CIP-ERY-GEN-OXA-RIF resistance phenotype at twofold the bactericidal concentration within 30 mins; type: functional, organism-based
Procedure, shortened: (§3)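 Time-kill in 10 mM sodium phosphate buffer, pH 7.4: 1 × 10^7 CFU/ml mid-log clinical isolate (10 μl) exposed at 37°C to peptide at the 1.5-h bactericidal concentration or twofold that, in 100 μl. Samples taken from 2 min onward, plated on tryptone soy agar, CFU counted after 24 h at 37°C. Killing taken as ≥3 log10 CFU/ml drop.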

[9] = system: Stenotrophomonas maltophilia; assay: Antimicrobial activity against Stenotrophomonas maltophilia isolate 2 with AMK-CIP-CTX-IPM-MEM-SAM-TZP resistance phenotype assessed as assessed as time to kill at twofold bactericidal concentration; type: functional; procedure, shortened: as §3
Acinetobacter baumannii [10] = assay: Antimicrobial activity against Acinetobacter baumannii isolate 3 with AMP-AMC-CFZ-CIP-IPM-SXT-TET-TOB resistance phenotype assessed as time to kill at bactericidal concentration; type: functional; procedure, shortened: as §3
Pseudomonas aeruginosa [11] = assay: Antimicrobial activity against Pseudomonas aeruginosa isolate 1 with AMP-CFZ-CIP-CTX-CXM-GEN-LVX-SXT-TET resistance phenotype at bactericidal concentration after 30 mins by time kill assay; type: functional, organism-based; procedure, shortened: as §3
Pseudomonas aeruginosa [12] = assay: Antimicrobial activity against Pseudomonas aeruginosa isolate 1 with AMP-CFZ-CIP-CTX-CXM-GEN-LVX-SXT-TET resistance phenotype at twofold bactericidal concentration after 10 to 30 mins by time kill assay; type: functional, organism-based; procedure, shortened: as §3
Enterococcus faecium [13] = assay: Antimicrobial activity against Enterococcus faecium isolate 3 with AMP-CIP-CTX-ERY-GEN-LVX-SXT-TEC-VAN resistance phenotype assessed as time to kill at bactericidal concentration; type: functional; procedure, shortened: as §3
Enterococcus faecium [14] = assay: Antimicrobial activity against Enterococcus faecium isolate 3 with AMP-CIP-CTX-ERY-GEN-LVX-SXT-TEC-VAN resistance phenotype assessed as time to kill at twofold the bactericidal concentration; type: functional, organism-based; procedure, shortened: as §3
Enterococcus faecium [15] = assay: Bactericidal activity against Enterococcus faecium isolate 3 with AMP-CIP-CTX-ERY-GEN-LVX-SXT-TEC-VAN resistance phenotype assessed as concentration required for >= 3 log10 CFU/ml reduction in viable bacteria in sodium phosphate buffer at pH 7.4 after 1.5 hrs by liquid microdilution assay; type: functional; procedure, shortened: as §1
Enterococcus faecium [16] = assay: Bactericidal activity against Enterococcus faecium isolate 5 with AMP-AMC-CIP-CLI-ERY-GEN-KAN-LVX-SXT-TEC-VAN resistance phenotype assessed as concentration required for >= 3 log10 CFU/ml reduction in viable bacteria in sodium phosphate buffer at pH 7.4 after 1.5 hrs by liquid microdilution assay; type: functional; procedure, shortened: as §1
Enterococcus faecium [17] = assay: Bactericidal activity against Enterococcus faecium isolate 6 with AMP-AMC-CLI-CRO-CTX-CIP-ERY-GEN-KAN-LVX-SXT-VAN resistance phenotype assessed as concentration required for >= 3 log10 CFU/ml reduction in viable bacteria in sodium phosphate buffer at pH 7.4 after 1.5 hrs by liquid microdilution assay; type: functional; procedure, shortened: as §1
Staphylococcus aureus [18] = assay: Bactericidal activity against Staphylococcus aureus isolate 1 with AMC-AMP-CIP-ERY-GEN-OXA-RIF resistance phenotype assessed as concentration required for >= 3 log10 CFU/ml reduction in viable bacteria in sodium phosphate buffer at pH 7.4 after 1.5 hrs by liquid microdilution assay; type: functional; procedure, shortened: as §1
Staphylococcus aureus [19] = assay: Bactericidal activity against Staphylococcus aureus isolate 2 with AMC-AMP-CIP-ERY-GEN-LVX-OXA-RIF-TET resistance phenotype assessed as concentration required for >= 3 log10 CFU/ml reduction in viable bacteria in sodium phosphate buffer at pH 7.4 after 1.5 hrs by liquid microdilution assay; type: functional; procedure, shortened: as §1
Staphylococcus aureus [20] = assay: Bactericidal activity against Staphylococcus aureus isolate 3 with AMC-AMP-CIP-ERY-GEN-LVX-OXA resistance phenotype assessed as concentration required for >= 3 log10 CFU/ml reduction in viable bacteria in sodium phosphate buffer at pH 7.4 after 1.5 hrs by liquid microdilution assay; type: functional; procedure, shortened: as §1
[21] = system: Stenotrophomonas maltophilia; assay: Bactericidal activity against Stenotrophomonas maltophilia isolate 1 with AMK-CIP-CTX-IPM-MEM-SAM-TZP resistance phenotype assessed as concentration required for >= 3 log10 CFU/ml reduction in viable bacteria in sodium phosphate buffer at pH 7.4 after 1.5 hrs by liquid microdilution assay; type: functional; procedure, shortened: as §1
[22] = system: Stenotrophomonas maltophilia; assay: Bactericidal activity against Stenotrophomonas maltophilia isolate 2 with AMK-CIP-CTX-IPM-MEM-SAM-TZP resistance phenotype assessed as concentration required for >= 3 log10 CFU/ml reduction in viable bacteria in sodium phosphate buffer at pH 7.4 after 1.5 hrs by liquid microdilution assay; type: functional; procedure, shortened: as §1
[23] = system: Stenotrophomonas maltophilia; assay: Bactericidal activity against Stenotrophomonas maltophilia isolate 4 with AMK-CAZ-CIP-FEP-IPM-SAM-TZP resistance phenotype assessed as concentration required for >= 3 log10 CFU/ml reduction in viable bacteria in sodium phosphate buffer at pH 7.4 after 1.5 hrs by liquid microdilution assay; type: functional; procedure, shortened: as §1
Acinetobacter baumannii [24] = assay: Bactericidal activity against Acinetobacter baumannii isolate 1 with AMP-AMC-CFZ-CIP-IPM-LVX-PIP-SXT-TET resistance phenotype assessed as concentration required for >= 3 log10 CFU/ml reduction in viable bacteria in sodium phosphate buffer at pH 7.4 after 1.5 hrs by liquid microdilution assay; type: functional; procedure, shortened: as §1
Acinetobacter baumannii [25] = assay: Bactericidal activity against Acinetobacter baumannii isolate 2 with AMP-CFZ-CIP-LVX-PIP-SXT resistance phenotype assessed as concentration required for >= 3 log10 CFU/ml reduction in viable bacteria in sodium phosphate buffer at pH 7.4 after 1.5 hrs by liquid microdilution assay; type: functional; procedure, shortened: as §1
Acinetobacter baumannii [26] = assay: Bactericidal activity against Acinetobacter baumannii isolate 3 with AMP-AMC-CFZ-CIP-IPM-SXT-TET-TOB resistance phenotype assessed as concentration required for >= 3 log10 CFU/ml reduction in viable bacteria in sodium phosphate buffer at pH 7.4 after 1.5 hrs by liquid microdilution assay; type: functional; procedure, shortened: as §1
Pseudomonas aeruginosa [27] = assay: Bactericidal activity against Pseudomonas aeruginosa isolate 1 with AMP-CFZ-CIP-CTX-CXM-GEN-LVX-SXT-TET resistance phenotype assessed as concentration required for >= 3 log10 CFU/ml reduction in viable bacteria in sodium phosphate buffer at pH 7.4 after 1.5 hrs by liquid microdilution assay; type: functional; procedure, shortened: as §1

## H-LLPIVGNLLKSLL-NH2
Pseudomonas aeruginosa [1]
  Activity: 48 µM
Pseudomonas aeruginosa [2]
  Activity: 48 µM
Enterococcus faecium [3]
  Activity: 48 µM
Staphylococcus aureus [4]
  Activity: 96 µM
[5]
  Activity: 192 µM
Acinetobacter baumannii [6]
  Activity: 192 µM
Pseudomonas aeruginosa [7]
  Activity: 192 µM
Staphylococcus aureus [8]
  Activity: Active
[9]
  Time: 2 min
Acinetobacter baumannii [10]
  Time: >=30 min
Pseudomonas aeruginosa [11]
  Activity: inactive
Pseudomonas aeruginosa [12]
  Activity: Active
Enterococcus faecium [13]
  Time: 5 min
Enterococcus faecium [14]
  Activity: inactive
Enterococcus faecium [15]
  Activity: 12 µM
Enterococcus faecium [16]
  Activity: 12 µM
Enterococcus faecium [17]
  Activity: 12 µM
Staphylococcus aureus [18]
  Activity: 48 µM
Staphylococcus aureus [19]
  Activity: 48 µM
Staphylococcus aureus [20]
  Activity: 12 µM
[21]
  Activity: 24 µM
[22]
  Activity: 3 µM
[23]
  Activity: 48 µM
Acinetobacter baumannii [24]
  Activity: 24 µM
Acinetobacter baumannii [25]
  Activity: 6 µM
Acinetobacter baumannii [26]
  Activity: 6 µM
Pseudomonas aeruginosa [27]
  Activity: 48 µM

## H-FFPVIGRILNGIL-NH2 [TEMPORIN G]
Pseudomonas aeruginosa [1]
  Activity: 48 µM
Pseudomonas aeruginosa [2]
  Activity: 48 µM
Enterococcus faecium [3]
  Activity: 48 µM
Staphylococcus aureus [4]
  Activity: 96 µM
[5]
  Activity: >192 µM
Acinetobacter baumannii [6]
  Activity: >193 µM
Pseudomonas aeruginosa [7]
  Activity: >194 µM
Staphylococcus aureus [8]
  Activity: Active
[9]
  Time: 2 min
Acinetobacter baumannii [10]
  Time: >=30 min
Pseudomonas aeruginosa [11]
  Activity: inactive
Pseudomonas aeruginosa [12]
  Activity: Active
Enterococcus faecium [13]
  Time: 5 min
Enterococcus faecium [14]
  Activity: inactive
Enterococcus faecium [15]
  Activity: 6 µM
Enterococcus faecium [16]
  Activity: 6 µM
Enterococcus faecium [17]
  Activity: 6 µM
Staphylococcus aureus [18]
  Activity: 24 µM
Staphylococcus aureus [19]
  Activity: 12 µM
Staphylococcus aureus [20]
  Activity: 12 µM
[21]
  Activity: 12 µM
[22]
  Activity: 3 µM
[23]
  Activity: >96 µM
Acinetobacter baumannii [24]
  Activity: 12 µM
Acinetobacter baumannii [25]
  Activity: 6 µM
Acinetobacter baumannii [26]
  Activity: 6 µM
Pseudomonas aeruginosa [27]
  Activity: 48 µM

## H-FLPLIGRVLSGIL-NH2 [TEMPORIN A]
Pseudomonas aeruginosa [1]
  Activity: 48 µM
Pseudomonas aeruginosa [2]
  Activity: 96 µM
Enterococcus faecium [3]
  Activity: 48 µM
Staphylococcus aureus [4]
  Activity: 48 µM
[5]
  Activity: >192 µM
Acinetobacter baumannii [6]
  Activity: >193 µM
Pseudomonas aeruginosa [7]
  Activity: >194 µM
Staphylococcus aureus [8]
  Activity: inactive
[9]
  Time: 2 min
Acinetobacter baumannii [10]
  Time: >=30 min
Pseudomonas aeruginosa [11]
  Activity: inactive
Pseudomonas aeruginosa [12]
  Activity: Active
Enterococcus faecium [13]
  Time: 5 min
Enterococcus faecium [14]
  Activity: inactive
Enterococcus faecium [15]
  Activity: 12 µM
Enterococcus faecium [16]
  Activity: 12 µM
Enterococcus faecium [17]
  Activity: 12 µM
Staphylococcus aureus [18]
  Activity: 12 µM
Staphylococcus aureus [19]
  Activity: 12 µM
Staphylococcus aureus [20]
  Activity: 12 µM
[21]
  Activity: 48 µM
[22]
  Activity: 12 µM
[23]
  Activity: 96 µM
Acinetobacter baumannii [24]
  Activity: 24 µM
Acinetobacter baumannii [25]
  Activity: 12 µM
Acinetobacter baumannii [26]
  Activity: 12 µM
Pseudomonas aeruginosa [27]
  Activity: 48 µM
